Data published in ChEMBL document CHEMBL1153805, “Phenylethanoid glycosides from Lantana fucata with in vitro anti-inflammatory activity” (J Nat Prod, 2009).

Columns and labels:
[1] = Antiproliferative activity against mouse J774A1 cells assessed as cell viability at 100 ug/ml after 72 hrs by MTT assay relative to LPS; format: cell-based, J774.A1
How it was run: (§1)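 J774A.1 cells (3.5 × 10⁴/well) adhered 2 h at 37 °C, 5% CO₂. Medium was renewed, then serial dilutions of compound were added for 72 h. MTT was added for a further 3 h, formazan was dissolved in 50% DMF/20% SDS (pH 4.5), and OD was read at 620 nm. % dead cells = 100 − (OD treated/OD control) × 100. A cell-free control tested for MTT interference.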

[2] = Antiproliferative activity against mouse J774A1 cells assessed as cell viability at 1 ug/ml after 72 hrs by MTT assay relative to LPS; format: cell-based, J774.A1; how it was run: as §1
J774.A1 [3] = test: Antiinflammatory activity in mouse J774A1 cells assessed as inhibition of LPS-induced NO release at 10 ug/ml after 24 hrs treated 1 hr before LPS challenge relative to LPS; format: functional
How it was run: (§2)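 J774A.1 cells (5.0 × 10⁴/well) adhered 2 h at 37 °C, 5% CO₂. Compounds added 1 h before and simultaneously with E. coli LPS (6 × 10³ U/mL) to induce iNOS. Nitrite accumulated in medium was measured 24 h after LPS with Griess reagent against a sodium nitrite standard curve made in culture medium. Expressed as % inhibition versus LPS-only cells. L-NAME (1 µM) was the reference.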

[4] = Antiproliferative activity against mouse J774A1 cells assessed as cell viability at 10 ug/ml after 72 hrs by MTT assay relative to LPS; format: cell-based, J774.A1; how it was run: as §1
J774.A1 [5] = test: Antiinflammatory activity in mouse J774A1 cells assessed as inhibition of LPS-induced NO release at 1 ug/ml after 24 hrs treated 1 hr before LPS challenge relative to LPS; format: functional; how it was run: as §2
J774.A1 [6] = test: Antiinflammatory activity in mouse J774A1 cells assessed as inhibition of LPS-induced NO release at 100 ug/ml after 24 hrs treated 1 hr before LPS challenge relative to LPS; format: functional; how it was run: as §2
J774.A1 [7] = test: Antiinflammatory activity in mouse J774A1 cells assessed as inhibition of LPS-induced NO release at 1 uM after 24 hrs treated 1 hr before LPS challenge relative to LPS; format: functional
How it was run: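 J774A.1 murine macrophages plated at 5.0 × 10⁴ cells/well, adhered 2 h at 37 °C in 5% CO₂. Compounds (1-100 µg/mL) added 1 h before and simultaneously with E. coli LPS (6 × 10³ U/mL) to induce iNOS. After 24 h, nitrite in medium measured by Griess reagent against a sodium nitrite standard curve made in culture medium. Expressed as % inhibition versus LPS alone.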

Row | Structure (SMILES) | viability at 72 h, 100 ug/ml [1] | viability at 72 h, 1 ug/ml [2] | inhibition at 10 µg/mL (J774.A1 [3]) | viability at 72 h, 10 ug/ml [4] | inhibition at 1 µg/mL (J774.A1 [5]) | inhibition at 100 µg/mL (J774.A1 [6]) | inhibition at 1 µM (J774.A1 [7])
1 | C[C@@H]1O[C@@H](O[C@H]2[C@H](OCCc3ccc(O)c(O)c3)O[C@H](CO)[C@@H](OC(=O)/C=C/c3ccc(O)c(O)c3)[C@@H]2O)[C@H](O)[C@H](O)[C@H]1O [PARVIFLOROSIDE A] | 96.9% | 96.7% | 9% | 95.9% | 3.8% | 88.5% | 
2 | O=C(/C=C/c1ccc(O)c(O)c1)O[C@H]1[C@H](O)[C@@H](O[C@@H]2OC[C@](O)(CO)[C@H]2O)[C@H](OCCc2ccc(O)c(O)c2)O[C@@H]1CO [FUCATOSIDE A] | 95% | 97.3% | 11.2% | 95.9% | 13.3% | 52.5% | 
3 | COC(=O)[C@@H](N)CCCNC(=N)N[N+](=O)[O-] [L-NAME] |  |  |  |  |  |  | 46.6%
4 | O=C(/C=C/c1ccc(O)c(O)c1)O[C@H]1[C@H](O[C@@H]2OC[C@](O)(CO)[C@H]2O)[C@@H](O[C@@H]2OC[C@@H](O)[C@H](O)[C@H]2O)[C@H](OCCc2ccc(O)c(O)c2)O[C@@H]1CO [FUCATOSIDE B] | 94.4% | 97.5% | 16.4% | 96.1% | 13.7% | 81.4% | 
5 | O=C(/C=C/c1ccc(O)c(O)c1)O[C@H]1[C@H](O[C@@H]2OC[C@@](O)(CO)[C@H]2O)[C@@H](O[C@@H]2OC[C@@](O)(CO)[C@H]2O)[C@H](OCCc2ccc(O)c(O)c2)O[C@@H]1CO [FUCATOSIDE C] | 94.3% | 96.4% | 31.8% | 96.8% | 4.4% | 93.7% | 
6 | Sc1ncnc2nc[nH]c12 [MERCAPTOPURINE ANHYDROUS] | 31.8% | 44.1% |  | 38% |  |  | 
